Calls of active or inactive are those of the source. No cut-off for these calls is given here.
Columns and labels:
L6 [1] = experiment: Induction of glucose uptake in rat L6 cells harboring GLUT4-myc assessed as glucose uptake at 10 uM relative to control; type: functional
Method in brief: (§1)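 L6-GLUT4myc rat skeletal muscle cells were exposed once to test compound at 10 µM. Glucose uptake was read and reported as fold increase and as percent stimulation over untreated control.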

L6 [2] = experiment: Induction of glucose uptake in rat L6 cells harboring GLUT4-myc assessed as fold change in glucose uptake at 10 uM; type: functional; method in brief: as §1
[3] = molecular target: T1, Solute carrier family 2, facilitated glucose transporter member 4 (Rattus norvegicus) (UniProt P19357); experiment: Induction of GLUT4 translocation in rat L6 cells harboring GLUT4-myc assessed as increase in surface level GLUT4myc at 10 uM after 16 hrs; type: cell-based
T1 sequence (whole entry): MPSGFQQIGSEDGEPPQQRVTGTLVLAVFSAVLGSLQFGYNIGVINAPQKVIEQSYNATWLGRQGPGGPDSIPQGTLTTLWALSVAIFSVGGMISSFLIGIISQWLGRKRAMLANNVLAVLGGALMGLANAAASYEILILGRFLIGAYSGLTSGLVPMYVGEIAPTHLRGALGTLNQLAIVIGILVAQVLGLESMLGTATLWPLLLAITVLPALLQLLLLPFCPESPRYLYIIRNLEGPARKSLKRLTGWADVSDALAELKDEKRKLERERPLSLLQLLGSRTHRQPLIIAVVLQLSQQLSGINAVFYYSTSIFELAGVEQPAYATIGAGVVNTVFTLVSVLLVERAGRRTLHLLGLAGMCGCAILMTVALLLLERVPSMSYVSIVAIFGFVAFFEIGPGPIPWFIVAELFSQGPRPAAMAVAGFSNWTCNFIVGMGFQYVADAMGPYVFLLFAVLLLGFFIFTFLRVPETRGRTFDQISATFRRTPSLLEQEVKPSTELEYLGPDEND

L6 [4] = experiment: Induction of glucose uptake in rat L6 cells harboring GLUT4-myc assessed as glucose uptake at 500 uM relative to control; type: functional
Method in brief: (§2)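 L6-GLUT4myc skeletal muscle cells were exposed to the reference agent at 500 µM. Glucose uptake was measured as fold increase and as percent stimulation relative to untreated control.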

L6 [5] = experiment: Induction of glucose uptake in rat L6 cells harboring GLUT4-myc assessed as fold change in glucose uptake at 500 uM; type: functional; method in brief: as §2
[6] = molecular target: T1, Solute carrier family 2, facilitated glucose transporter member 4 (Rattus norvegicus); experiment: Induction of GLUT4 translocation in rat L6 cells harboring GLUT4-myc assessed as fold change in increase of surface level GLUT4myc at 500 uM after 16 hrs; type: cell-based
Method in brief: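 L6-GLUT4myc myotubes were exposed for 16 h, and cell-surface GLUT4myc level was then measured. Experiments were done in triplicate and expressed as mean ± SE, with p relative to the unstimulated control.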

Row | SMILES | Activity (L6 [1]) | also measured
1 | CCOC(=O)CCCOc1ccc(-c2nc3c(cnn3-c3ccccc3)c(=O)[nH]2)cc1 | -8.3% | 
2 | CCOC(=O)COc1ccc(-c2nc3c(cnn3-c3ccc(OC)cc3)c(=O)[nH]2)cc1 | 13.1% | 
3 | CCOC(=O)C(C)Oc1ccc(-c2nc3c(cnn3-c3ccccc3)c(=O)[nH]2)cc1 (configuration not stated) | 34% | fold change (FC) (L6 [2]): 1.34; Activity [3]: Active
4 | CCOC(=O)COc1ccc(-c2nc3c(cnn3-c3ccccc3)c(=O)[nH]2)cc1 | -8.6% | 
5 | CCOC(=O)C(C)Oc1ccc(-c2nc3c(cnn3-c3ccc(F)cc3)c(=O)[nH]2)cc1 (configuration not stated) | 0.6% | 
6 | CCOC(=O)CCCOc1ccc(-c2nc3c(cnn3-c3ccc(F)cc3F)c(=O)[nH]2)cc1 | 2.9% | 
7 | CCOC(=O)CCCOc1ccc(-c2nc3c(cnn3-c3ccc(OC)cc3)c(=O)[nH]2)cc1 | 10.4% | 
8 | CCOC(=O)C(C)(C)Oc1ccc(-c2nc3c(cnn3-c3ccc(F)cc3)c(=O)[nH]2)cc1 | 0.6% | 
9 | CCOC(=O)COc1ccc(-c2nc3c(cnn3-c3ccc(C)c(C)c3)c(=O)[nH]2)cc1 | -16.8% | 
10 | CCOC(=O)C(C)(C)Oc1ccc(-c2nc3c(cnn3-c3ccc(F)cc3F)c(=O)[nH]2)cc1 | -12.8% | 
11 | CCOC(=O)C(C)(C)Oc1ccc(-c2nc3c(cnn3-c3ccc(C)c(C)c3)c(=O)[nH]2)cc1 | 12.9% | 
12 | CCOC(=O)C(C)Oc1ccc(-c2nc3c(cnn3-c3ccc(F)cc3F)c(=O)[nH]2)cc1 (configuration not stated) | -14.7% | 
13 | CCOC(=O)C(C)Oc1ccc(-c2nc3c(cnn3-c3ccc(OC)cc3)c(=O)[nH]2)cc1 (configuration not stated) | 34.4% | fold change (FC) (L6 [2]): 1.34; Activity [3]: Active
14 | CCOC(=O)COc1ccc(-c2nc3c(cnn3-c3ccc(F)cc3F)c(=O)[nH]2)cc1 | -1.6% | 
15 | CCOC(=O)CCCOc1ccc(-c2nc3c(cnn3-c3ccc(C)c(C)c3)c(=O)[nH]2)cc1 | 54% | fold change (FC) (L6 [2]): 1.54; Activity [3]: Active
16 | CN(C)C(=N)NC(=N)N [METFORMIN] |  | Activity (L6 [4]): 48%; fold change (FC) (L6 [5]): 1.48; fold change (FC) [6]: 1.45
17 | CCOC(=O)CCCOc1ccc(-c2nc3c(cnn3-c3ccc(F)cc3)c(=O)[nH]2)cc1 | 6.4% | 
18 | CCOC(=O)C(C)(C)Oc1ccc(-c2nc3c(cnn3-c3ccc(OC)cc3)c(=O)[nH]2)cc1 | 5% | 
19 | CCOC(=O)C(C)(C)Oc1ccc(-c2nc3c(cnn3-c3ccccc3)c(=O)[nH]2)cc1 | 34.4% | fold change (FC) (L6 [2]): 1.34; Activity [3]: Active
20 | CCOC(=O)C(C)Oc1ccc(-c2nc3c(cnn3-c3ccc(C)c(C)c3)c(=O)[nH]2)cc1 (configuration not stated) | -17.2% | 
21 | CCOC(=O)C(C)Oc1ccc(-c2nc3c(cnn3-c3ccc(F)cc3)c(=O)n2C)cc1 (configuration not stated) | 2.9% | 
22 | CCOC(=O)COc1ccc(-c2nc3c(cnn3-c3ccc(F)cc3)c(=O)[nH]2)cc1 | 23.7% | 

Reference: ChEMBL document CHEMBL4715886, “Microwave-assisted efficient synthesis of pyrazole-fibrate derivatives as stimulators of glucose uptake in skeletal muscle cells” (2021)
